Source: ChEMBL document CHEMBL1255354, “Methicillin-resistant Staphylococcus saprophyticus isolates carrying staphylococcal cassette chromosome mec have emerged in urogenital tract infections” (2008)
In brackets after ≈: the same amount, converted by molar mass.

Key:
[1] = test system: Staphylococcus saprophyticus; assay: Antibacterial activity against methicillin-resistant mecA-positive Staphylococcus saprophyticus isolate TSU57 isolated from genitourinary tracts of acute cystitis patient after 24 hrs at 35 degC by agar dilution method; format: functional; conditions: isolate TSU57, Urine
In short: (§1)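 MICs by agar dilution per CLSI M7-A6 on Mueller-Hinton agar, plates incubated 35°C for 24 h. Isolates identified as S. saprophyticus by Gram stain, catalase, coagulase, DNase, egg yolk mannitol salt agar growth, novobiocin susceptibility and ID 32 API Staph; mecA detected by dot-blot hybridization.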

[2] = test system: Staphylococcus saprophyticus; assay: Antibacterial activity against methicillin-resistant mecA-positive Staphylococcus saprophyticus isolate TSU33 after 24 hrs at 35 degC by agar dilution method; conditions: isolate TSU33, 24 h
[3] = test system: Staphylococcus saprophyticus; assay: Antibacterial activity against methicillin-resistant mecA-positive Staphylococcus saprophyticus isolate TSU67 isolated from genitourinary tracts of acute cystitis patient after 24 hrs at 35 degC by agar dilution method; format: functional; conditions: isolate TSU67, Urine; in short: as §1
[4] = test system: Staphylococcus saprophyticus; assay: Antibacterial activity against methicillin-resistant mecA-positive Staphylococcus saprophyticus isolate TSU69 isolated from genitourinary tracts of acute cystitis patient after 24 hrs at 35 degC by agar dilution method; format: functional; conditions: isolate TSU69, Urine; in short: as §1
[5] = test system: Staphylococcus saprophyticus; assay: Antibacterial activity against methicillin-resistant mecA-positive Staphylococcus saprophyticus isolate TSU18 isolated from genitourinary tracts of acute cystitis patient after 24 hrs at 35 degC by agar dilution method; format: functional; conditions: isolate TSU18, Urine; in short: as §1
[6] = test system: Staphylococcus saprophyticus; assay: Antibacterial activity against methicillin-resistant mecA-positive Staphylococcus saprophyticus isolate TSU90 isolated from genitourinary tracts of acute cystitis patient after 24 hrs at 35 degC by agar dilution method; format: functional; conditions: isolate TSU90, Urine; in short: as §1
[7] = test system: Staphylococcus saprophyticus; assay: Antibacterial activity against methicillin-resistant mecA-positive Staphylococcus saprophyticus isolate TSU47 isolated from genitourinary tracts of acute cystitis patient after 24 hrs at 35 degC by agar dilution method; format: functional; conditions: isolate TSU47, Urine; in short: as §1
[8] = test system: Staphylococcus saprophyticus; assay: Antibacterial activity against methicillin-resistant mecA-positive Staphylococcus saprophyticus isolates isolated from genitourinary tracts of acute cystitis patient after 24 hrs at 35 degC by agar dilution method; format: functional; conditions: Urine; in short: as §1
[9] = test system: Staphylococcus saprophyticus; assay: Antibacterial activity against methicillin-resistant mecA-positive Staphylococcus saprophyticus isolate TSU28 isolated from genitourinary tracts of acute cystitis patient after 24 hrs at 35 degC by agar dilution method; format: functional; conditions: isolate TSU28, Urine; in short: as §1

| SMILES | MIC [1] [µg/mL] | MIC [2] [µg/mL] | MIC [3] [µg/mL] | MIC [4] [µg/mL] | MIC [5] [µg/mL] | MIC [6] [µg/mL] | MIC [7] [µg/mL] | MIC50 [8] [µg/mL] | MIC90 [8] [µg/mL] | MIC [9] [µg/mL] |
| --- | --- | --- | --- | --- | --- | --- | --- | --- | --- | --- |
| C[C@@H]1O[C@@H]1P(=O)(O)O [FOSFOMYCIN] | 128 (≈ 927 µM) | 128 (≈ 927 µM) | 256 (≈ 1850 µM) | ≥ 512 | 64 (≈ 464 µM) | ≥ 512 | 128 (≈ 927 µM) | 128 (≈ 927 µM) | ≥ 512 | ≥ 512 |
| CC1(C)S[C@@H]2[C@H](NC(=O)[C@H](N)c3ccccc3)C(=O)N2[C@H]1C(=O)O [AMPICILLIN] |  |  |  |  |  |  | 4 (≈ 11.4 µM) | 0.25 (≈ 0.715 µM) | 1 (≈ 2.86 µM) |  |
| Cc1onc(-c2ccccc2)c1C(=O)N[C@@H]1C(=O)N2[C@@H]1SC(C)(C)[C@@H]2C(=O)O [OXACILLIN] | 128 (≈ 319 µM) | 128 (≈ 319 µM) | 256 (≈ 638 µM) | 128 (≈ 319 µM) | 128 (≈ 319 µM) | 128 (≈ 319 µM) | 64 (≈ 159 µM) | 0.5 (≈ 1.25 µM) | 1 (≈ 2.49 µM) | 256 (≈ 638 µM) |
| CC[C@H]1OC(=O)[C@H](C)[C@@H](O[C@H]2C[C@@](C)(OC)[C@@H](O)[C@H](C)O2)[C@H](C)[C@@H](O[C@@H]2O[C@H](C)C[C@H](N(C)C)[C@H]2O)[C@](C)(OC)C[C@@H](C)C(=O)[C@H](C)[C@@H](O)[C@]1(C)O [CLARITHROMYCIN] | 16 (≈ 21.4 µM) | 16 (≈ 21.4 µM) | 0.125 (≈ 0.167 µM) | 0.125 (≈ 0.167 µM) | 16 (≈ 21.4 µM) | 16 (≈ 21.4 µM) | 16 (≈ 21.4 µM) | ≤ 0.06 | 1 (≈ 1.34 µM) | 32 (≈ 42.8 µM) |
| NCC[C@H](O)C(=O)N[C@@H]1C[C@H](N)[C@@H](O[C@H]2O[C@H](CN)CC[C@H]2N)[C@H](O)[C@H]1O[C@H]1O[C@H](CO)[C@@H](O)[C@H](N)[C@H]1O [ARBEKACIN] | ≤ 0.06 | ≤ 0.06 | ≤ 0.06 | ≤ 0.06 | ≤ 0.06 | ≤ 0.06 | ≤ 0.06 | ≤ 0.06 | ≤ 0.06 | ≤ 0.06 |
| CC[C@H]1OC(=O)[C@H](C)[C@@H](O[C@H]2C[C@@](C)(OC)[C@@H](O)[C@H](C)O2)[C@H](C)[C@@H](O[C@@H]2O[C@H](C)C[C@H](N(C)C)[C@H]2O)[C@](C)(O)C[C@@H](C)C(=O)[C@H](C)[C@@H](O)[C@]1(C)O [ERYTHROMYCIN] | 64 (≈ 87.2 µM) | 64 (≈ 87.2 µM) | 0.25 (≈ 0.341 µM) | 0.25 (≈ 0.341 µM) | 64 (≈ 87.2 µM) | 64 (≈ 87.2 µM) | 64 (≈ 87.2 µM) | 0.125 (≈ 0.17 µM) | 2 (≈ 2.73 µM) | 128 (≈ 174 µM) |
| C[C@@H](O)[C@H]1C(=O)N2C(C(=O)O)=C(SCCNC=N)C[C@H]12 [IMIPENEM ANHYDROUS] | 0.125 (≈ 0.418 µM) | ≤ 0.06 | 0.125 (≈ 0.418 µM) | 0.125 (≈ 0.418 µM) | ≤ 0.06 | 0.125 (≈ 0.418 µM) | 0.125 (≈ 0.418 µM) | ≤ 0.06 | ≤ 0.06 | 0.125 (≈ 0.418 µM) |
| CN[C@H](CC(C)C)C(=O)N[C@H]1C(=O)N[C@@H](CC(N)=O)C(=O)N[C@H]2C(=O)N[C@H]3C(=O)N[C@H](C(=O)N[C@H](C(=O)O)c4cc(O)cc(O)c4-c4cc3ccc4O)[C@H](O)c3ccc(c(Cl)c3)Oc3cc2cc(c3O[C@@H]2O[C@H](CO)[C@@H](O)[C@H](O)[C@H]2O[C@H]2C[C@](C)(N)[C@H](O)[C@H](C)O2)Oc2ccc(cc2Cl)[C@H]1O [VANCOMYCIN] | 0.5 (≈ 0.345 µM) | 0.5 (≈ 0.345 µM) | 1 (≈ 0.69 µM) | 1 (≈ 0.69 µM) | 0.5 (≈ 0.345 µM) | 1 (≈ 0.69 µM) | 1 (≈ 0.69 µM) | 0.5 (≈ 0.345 µM) | 1 (≈ 0.69 µM) | 1 (≈ 0.69 µM) |
| CO[C@@]1(NC(=O)Cc2cccs2)C(=O)N2C(C(=O)O)=C(COC(N)=O)CS[C@@H]21 [CEFOXITIN] | 16 (≈ 37.4 µM) | 8 (≈ 18.7 µM) | 32 (≈ 74.9 µM) | 32 (≈ 74.9 µM) | 16 (≈ 37.4 µM) | 16 (≈ 37.4 µM) | 8 (≈ 18.7 µM) | 2 (≈ 4.68 µM) | 2 (≈ 4.68 µM) | 16 (≈ 37.4 µM) |
| Cc1nnc(SCC2=C(C(=O)O)N3C(=O)[C@@H](NC(=O)Cn4cnnn4)[C@H]3SC2)s1 [CEFAZOLIN] | 16 (≈ 35.2 µM) | 1 (≈ 2.2 µM) | 128 (≈ 282 µM) | 128 (≈ 282 µM) | 16 (≈ 35.2 µM) | 64 (≈ 141 µM) | 4 (≈ 8.8 µM) | 1 (≈ 2.2 µM) | 2 (≈ 4.4 µM) | 32 (≈ 70.4 µM) |
| CC1COc2c(N3CCN(C)CC3)c(F)cc3c(=O)c(C(=O)O)cn1c23 (stereo unspecified) [OFLOXACIN] |  |  | 1 (≈ 2.77 µM) | 1 (≈ 2.77 µM) |  |  |  |  | 1 (≈ 2.77 µM) |  |
| NC[C@H]1O[C@H](O[C@H]2[C@H](O)[C@@H](O[C@H]3O[C@H](CO)[C@@H](O)[C@H](N)[C@H]3O)[C@H](N)C[C@@H]2N)[C@H](O)[C@@H](O)[C@@H]1O [KANAMYCIN] | 0.25 (≈ 0.516 µM) | 0.25 (≈ 0.516 µM) | 0.25 (≈ 0.516 µM) | 0.5 (≈ 1.03 µM) | 0.25 (≈ 0.516 µM) | 0.5 (≈ 1.03 µM) | 0.25 (≈ 0.516 µM) | 0.25 (≈ 0.516 µM) | 0.5 (≈ 1.03 µM) | 0.25 (≈ 0.516 µM) |
